# Source: ChEMBL document CHEMBL4673342, “Lipid-Lowering Activities of Cucurbitacins Isolated from Trichosanthes cucumeroides and Their Synthetic Derivatives” (2020)
# Activity calls are given as the source filed them. No cut-off for these calls is given here.
# Key:
# [1] = Induction of […] uptake in human HepG2 cells assessed as fold change at 5 uM by DIL probe based fluorescence assay; type: functional
# How it was run: (§1)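 HepG2 cells (passages 4–11) in DMEM/10% FBS were treated with DMSO or compound at 5 µM, then given DiI-labelled human plasma LDL (20 µg/mL) for 3 h at 37 °C in the dark. After ice-cold PBS/0.4% albumin rinses, cell-bound dye was extracted with isopropanol and fluorescence read at 520–578 nm. Uptake rate is relative to DMSO. Positive control nagilactone B at 5 µM; n = 3.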
# HepG2 [2] = test: Upregulation of LDLR protein expression in human HepG2 cells by Western blot analysis; type: functional, cell-based; conditions: dose 1-20 µM
# How it was run: (§2)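 HepG2 cells were cultured 12 h, then held a further 24 h in medium with 2% LPDS. Cells were treated with compound across a concentration range, lysed with protease/phosphatase inhibitors, and 30 µg protein was run on 8% SDS-PAGE and blotted to PVDF. Membranes were blocked in 5% milk and probed overnight at 4 °C for LDLR or PCSK9. Mean ± SEM, n ≥ 5.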
# HepG2 [3] = test: Down regulation of PCSK9 protein expression in human HepG2 cells by Western blot analysis; type: functional, cell-based; conditions: dose 1-20 µM; how it was run: as §2
# HepG2 [4] = test: Induction of […] uptake in human HepG2 cells at 5 uM by DIL probe based fluorescence assay; type: functional, cell-based; how it was run: as §1
SMILES,fold change (FC) [1],Activity (HepG2 [2]),Activity (HepG2 [3]),Activity (HepG2 [4])
CC(C)c1oc(=O)cc2c1[C@@H](O)[C@H]1OC(=O)[C@@]3(C)C[C@@H](O)[C@@H](O)[C@@]2(C)C13 (stereo partly drawn),2.07,,,
CC(=O)OC(C)(C)/C=C/C(=O)[C@](C)(O)[C@H]1[C@H](O)C[C@@]2(C)[C@@H]3[C@@H](O)C=C4[C@@H](CC(=O)[C@@H](O)C4(C)C)[C@]3(C)C(=O)C[C@]12C,,Dose-dependent effect,Dose-dependent effect,
CC(=O)[C@H]1[C@H](O)C[C@@]2(C)[C@@H]3CC=C4[C@@H](CC(=O)[C@@H](O)C4(C)C)[C@]3(C)C(=O)C[C@]12C,2.53,Dose-dependent effect,Dose-dependent effect,
CCC(=O)O[C@H]1C[C@@H]2C(=CC[C@@H]3[C@@]2(C)C(=O)C[C@]2(C)[C@@H]([C@@](C)(O)C(=O)CCC(C)(C)OC(C)=O)[C@H](OC(=O)CC)C[C@@]32C)C(C)(C)C1=O,,,,inactive
CC(=O)O[C@H]1C(=O)C[C@@H]2C(=CC[C@@H]3[C@@]2(C)C(=O)C[C@]2(C)[C@@H]([C@@](C)(O)C(=O)CCC(C)(C)OC(C)=O)[C@H](O)C[C@@]32C)C1(C)C,,,,inactive
